Active and inactive are the calls of the source. A value given as a limit tells only on which side of the number the result lay.

Data set [1] has as its target T1, Cytochrome P450 11B2, mitochondrial (Homo sapiens, UniProt P19099).
T1 sequence (P19099 whole entry): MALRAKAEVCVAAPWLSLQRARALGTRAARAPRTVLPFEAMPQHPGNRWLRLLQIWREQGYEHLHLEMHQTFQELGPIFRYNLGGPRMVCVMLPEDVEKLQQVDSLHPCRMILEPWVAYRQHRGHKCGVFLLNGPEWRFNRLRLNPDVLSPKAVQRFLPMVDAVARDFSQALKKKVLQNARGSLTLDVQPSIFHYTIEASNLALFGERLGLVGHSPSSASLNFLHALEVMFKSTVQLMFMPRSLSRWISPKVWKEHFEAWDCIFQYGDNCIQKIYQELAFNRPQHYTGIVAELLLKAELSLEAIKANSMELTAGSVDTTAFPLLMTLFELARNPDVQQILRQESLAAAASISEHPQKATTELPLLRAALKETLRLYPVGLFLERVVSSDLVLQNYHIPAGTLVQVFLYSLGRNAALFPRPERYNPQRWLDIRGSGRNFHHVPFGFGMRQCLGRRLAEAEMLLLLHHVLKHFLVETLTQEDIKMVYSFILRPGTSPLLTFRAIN
In words: Inhibition of human CYP11B2 expressed in V79 cells assessed as aldosterone level after 3 hrs by HTRF assay in presence of 125 nM 11-deoxycorticosterone. It counts as cell-based.

In data set [2] the target is T2, Cytochrome P450 11B1, mitochondrial (Homo sapiens, UniProt P15538).
T2 sequence (P15538 whole entry): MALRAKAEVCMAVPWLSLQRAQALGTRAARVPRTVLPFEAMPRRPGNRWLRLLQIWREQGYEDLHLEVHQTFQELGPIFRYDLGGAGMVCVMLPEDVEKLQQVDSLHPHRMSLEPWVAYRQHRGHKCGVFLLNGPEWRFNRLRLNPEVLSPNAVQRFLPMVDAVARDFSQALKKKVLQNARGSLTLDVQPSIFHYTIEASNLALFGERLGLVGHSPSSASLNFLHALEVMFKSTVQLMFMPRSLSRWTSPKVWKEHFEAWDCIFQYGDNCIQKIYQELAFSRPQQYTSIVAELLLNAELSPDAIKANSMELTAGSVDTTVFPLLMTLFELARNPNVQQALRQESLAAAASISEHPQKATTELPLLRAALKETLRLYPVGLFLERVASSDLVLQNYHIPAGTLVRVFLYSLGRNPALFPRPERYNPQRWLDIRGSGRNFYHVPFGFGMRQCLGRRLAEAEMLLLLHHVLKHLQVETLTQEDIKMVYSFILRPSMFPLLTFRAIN
In words: Inhibition of human CYP11B1 expressed in V79 cells assessed as cortisol level after 3 hrs by HTRF assay in presence of 250 nM 11-deoxycortisol. The class given is cell-based. On the technique in general: Time-resolved FRET reads energy transfer from a long-lived donor to a nearby acceptor.

The nature of data set [3]: Lipophilicity, log D of the compound by HPLC. It counts as physicochemical. An outline of the steps: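 Lipophilicity determined experimentally by HPLC.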
The subject of the next data set is Rattus norvegicus. Briefly: Dose normalized AUC in Sprague-Dawley rat at 2 mg/kg, po administered through gavage. It counts as ADME, organism-based. The following applies: in vivo.
Data set [4] is described as follows: Plasma clearance in Sprague-Dawley rat at 2 mg/kg, po administered through gavage by LC/MS/MS method. The class given is ADME, organism-based.
Data set [5] in a line: Half life in Sprague-Dawley rat at 2 mg/kg, po administered through gavage by LC/MS/MS method. To be noted: in vivo. It counts as ADME, organism-based.
For data set [6], the target named is T3, Steroid 17-alpha-hydroxylase/17,20 lyase (Homo sapiens, UniProt P05093).
T3 sequence (P05093 whole entry): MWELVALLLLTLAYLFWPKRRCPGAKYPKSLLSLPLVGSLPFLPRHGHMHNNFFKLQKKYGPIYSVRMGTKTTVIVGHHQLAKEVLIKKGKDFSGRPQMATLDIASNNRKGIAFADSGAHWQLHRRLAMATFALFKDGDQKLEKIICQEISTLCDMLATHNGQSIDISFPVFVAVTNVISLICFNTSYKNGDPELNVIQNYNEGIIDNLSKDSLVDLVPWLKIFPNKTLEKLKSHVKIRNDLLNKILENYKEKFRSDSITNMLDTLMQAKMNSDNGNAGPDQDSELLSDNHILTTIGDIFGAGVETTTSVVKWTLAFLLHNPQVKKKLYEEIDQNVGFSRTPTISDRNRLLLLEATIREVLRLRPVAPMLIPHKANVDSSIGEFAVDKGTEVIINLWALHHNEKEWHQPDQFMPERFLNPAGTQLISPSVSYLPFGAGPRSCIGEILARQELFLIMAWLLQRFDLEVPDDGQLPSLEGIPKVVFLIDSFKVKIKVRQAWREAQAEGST
In words: Inhibition of human CYP17 expressed in COS7 cells assessed as DHEA level after 3 hrs by EIA assay in presence of 360 nM 17-hydroxypregnenolone. It counts as cell-based, COS-7.

A further data set addresses T4, Aromatase (Homo sapiens, UniProt P11511).
T4 sequence (P11511 whole entry): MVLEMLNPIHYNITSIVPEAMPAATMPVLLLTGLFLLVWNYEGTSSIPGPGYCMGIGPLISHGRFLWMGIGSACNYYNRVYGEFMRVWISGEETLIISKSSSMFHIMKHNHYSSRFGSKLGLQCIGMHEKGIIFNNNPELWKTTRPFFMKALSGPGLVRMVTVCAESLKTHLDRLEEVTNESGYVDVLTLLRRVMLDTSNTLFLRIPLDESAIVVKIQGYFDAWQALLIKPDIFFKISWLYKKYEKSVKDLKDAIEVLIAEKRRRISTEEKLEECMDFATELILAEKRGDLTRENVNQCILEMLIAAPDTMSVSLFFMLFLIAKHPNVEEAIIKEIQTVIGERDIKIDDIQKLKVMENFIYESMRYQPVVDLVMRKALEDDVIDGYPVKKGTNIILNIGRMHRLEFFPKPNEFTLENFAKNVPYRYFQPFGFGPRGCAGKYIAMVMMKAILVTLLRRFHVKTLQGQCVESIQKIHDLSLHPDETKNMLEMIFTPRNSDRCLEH
In words: Inhibition of human CYP19.

For a further data set, the target named is Cytochrome P450 3A4 (Homo sapiens, UniProt P08684). Briefly: Inhibition of human CYP3A4. The class given is ADME.
A short description of data set [7]: Plasma clearance in rhesus monkey at 2 mg/kg administered through gavage by LC-MS/MS method. The class given is ADME, organism-based, Macaca mulatta. The following applies: po.
The subject of data set [8] is Rhesus monkey. Briefly: Decrease in aldosterone level in iv dosed rhesus monkey plasma by LC/MS method. The class given is functional, organism-based. To be noted: Macaca mulatta. The procedure, abridged: (§1)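 Plasma aldosterone and 11-deoxycortisol quantified by LC–MS at time points up to 180 min postdose; AUCs over that period calculated and compared with baseline.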

For data set [9], the system named is Plasma. In words: Fraction unbound in iv dosed rhesus monkey plasma measured 90 mins post dose by LC/MS method. It counts as ADME, organism-based, Macaca mulatta. The following applies: in vivo, 1.5 h.
Data set [10] relates to Rhesus monkey. In words: Decrease in aldosterone level in rhesus monkey plasma at 0.3 mg/kg, iv by LC/MS method. The class given is functional. The following applies: Macaca mulatta. An outline of the steps: as §1
The subject of data set [11] is Plasma. In words: Free plasma concentration in rhesus monkey at 0.3 mg/kg, iv measured 90 mins post dose by LC/MS method. The class given is ADME, organism-based, Macaca mulatta. To be noted: in vivo, 1.5 h. The procedure, abridged:
(§2)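 Anesthetized rhesus monkeys dosed i.v.; plasma drug concentration measured 90 min postdose. Free (unbound) concentration calculated from total plasma level using the free fraction determined in rhesus plasma.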

For data set [12], the system named is Plasma. In words: Free plasma concentration in rhesus monkey at 1 mg/kg, iv measured 90 mins post dose by LC/MS method. It counts as ADME, organism-based, Macaca mulatta. The following applies: in vivo, 1.5 h. An outline of the steps: as §2
The test system of data set [13] is Rhesus monkey. Briefly: Effect on 11-deoxycortisol level in rhesus monkey plasma upto 1 mg/kg, iv by LC/MS method. It counts as functional, organism-based. The following applies: Macaca mulatta. An outline of the steps:
as §1

Cytochrome P450 3A4, sequence (P08684 whole entry): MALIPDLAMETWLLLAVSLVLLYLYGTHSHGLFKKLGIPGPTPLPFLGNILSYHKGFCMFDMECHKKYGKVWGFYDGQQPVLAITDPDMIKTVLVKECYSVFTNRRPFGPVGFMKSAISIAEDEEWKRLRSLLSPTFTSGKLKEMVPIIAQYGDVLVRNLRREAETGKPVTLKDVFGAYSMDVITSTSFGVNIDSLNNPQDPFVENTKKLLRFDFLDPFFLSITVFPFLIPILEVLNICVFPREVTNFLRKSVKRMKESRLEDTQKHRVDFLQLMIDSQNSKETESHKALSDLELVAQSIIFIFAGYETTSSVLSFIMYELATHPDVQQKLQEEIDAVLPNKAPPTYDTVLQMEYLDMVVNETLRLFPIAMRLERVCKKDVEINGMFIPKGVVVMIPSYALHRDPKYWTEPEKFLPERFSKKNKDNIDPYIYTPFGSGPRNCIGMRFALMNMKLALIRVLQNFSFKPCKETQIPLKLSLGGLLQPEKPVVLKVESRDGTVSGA

Take `Cc1nnc2n1-c1ccc(-c3cncc([C@](C)(O)C(F)(F)F)c3)cc1CC2`: the 50% inhibitory concentration (IC50) in data set [1] is 64 nM; in data set [2], 4.4 µM; in data set [6], more than 10 µM; against Aromatase it was more than 30 µM; against Cytochrome P450 3A4, more than 50 µM. For the same compound, the logD in [3] came out at 1.2. This compound showed an AUC/dose in the data set with Rattus norvegicus of 1.88 µM·kg·h/mg. The values for the CL/F in data set [4] and in data set [7] were 21 mL/min/kg and 3 mL/min/kg, respectively. Besides, the half-life in data set [5] is 72 min. The inhibition entry with Rhesus monkey [8] is “Dose-dependent effect”. In addition, the Fu in the data set on Plasma [9] worked out at 31%. For the same compound, at 0.3 mg/kg the inhibition in vivo with Rhesus monkey [10] was 71%. Besides, the figures for the “Cp(f)” value with Plasma [11] and in the data set with Plasma [12] were 73 nM and 279 nM, respectively. The outcome in the data set on Rhesus monkey [13] was inactive.

Broadly, the IC50 is the concentration that gives 50% inhibition. One may read the logD as lipophilicity at a set pH, counting ionised and neutral species. Usually CL/F stands for the apparent clearance, not corrected for the fraction that reaches the circulation. In general, half-life refers to the time needed for the level to fall by half in the phase considered. As usually defined, the inhibition in vivo is the drop in the measured response relative to a control, in per cent.

These data come from ChEMBL document CHEMBL3621164, “Discovery of Triazole CYP11B2 Inhibitors with in Vivo Activity in Rhesus Monkeys” (ACS Med Chem Lett, 2015).
